Only a selection was taken, and hits are over-represented in it overall.
XBP1 UPR activ: activators of adaptive arm of unfolded protein response (XBP1); CHO-XBP1 luciferase reporter, IRE1-XBP1 UPR activation, luminescence; percent of tunicamycin response, DMSO as zero; activation, % at 20 µM; 330,000 tested, 0.33% active; AID 463104;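 active = versus positive control, 20 µM dose yields 30% or more activation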
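Material – CHO cell line with stable XBP1 luciferase reporter · Buffer or medium – F12 plus 10% FBS · Compound – single point, 20 µM final compound, 1% DMSO · Schedule – 16-18 h cell attachment at 37 °C, then 6 h compound exposure · Signal – Steady-Glo luminescence read · Benchmarks – high control tunicamycin 10 µg/mL final, low control DMSO vehicle only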
Jurkat NFkB inh: inhibitors of the PMA/ionomycin-induced NF-kB reporter in Jurkat cells; PMA/ionomycin-induced NF-kB luciferase reporter, luminescence; AID 435003; 330,000 tested, 0.53% active; inhibition, % at 4 µM; in the data active = inhibition above about 50%
697 NFkB inh: lowers PMA/ionomycin-induced NF-kB signal in 697 B cells; inhibition, % at 4 µM; 330,000 tested, 0.33% active; AID 435022; 697 B-cell NF-kB luciferase reporter, 16 h; in the data active = inhibition above about 35%
CHOP UPR activ: apoptotic UPR (CHOP) activation; AID 449763; 330,000 tested, 0.34% active; activation, % at 10 µM; CHO-CHOP luciferase reporter, luminescence; percent of tunicamycin response over DMSO baseline;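 active = at 10 µM dose, activation of 40% or more, normalized to positive control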
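System: CHO-CHOP luciferase reporter cell line | Buffer or medium: F12 medium containing 10% fetal bovine serum | Doses: One dose, 10 µM in 0.5% DMSO | Times: 6 h compound exposure at 37 °C after overnight seeding | Signal: Luciferase luminescence | Read-out: % activation vs tunicamycin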
CHOP inh: inhibitors of CHOP induction in ER stress response | inhibition, % at 10 µM | 220,000 tested, 3.8% active | CHO-K1 CHOP-promoter luciferase, tunicamycin-induced, 15-18 h;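 active = compounds that reduced the stress-induced luciferase reporter signal by more than about 70% of percent inhibition, limit read from the data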
UPR CHOP confirm: apoptotic UPR (CHOP) activation, confirmed; shares compounds with CHOP UPR activ; CHO-CHOP cells, CHOP-luciferase reporter luminescence; percent of tunicamycin response, DMSO as zero; activation, % at 10 µM; 1,000 tested, 64% active; AID 463112; in the data active = activation above about 33%
A number is an active result; . = inactive; / = not tested or not shown.

SMILES	XBP1 UPR activ	Jurkat NFkB inh	697 NFkB inh	CHOP UPR activ	CHOP inh	UPR CHOP confirm
COc1ccc(CNC(=O)C2CCN(C(=O)c3csc(Nc4ccc(C)cc4)n3)CC2)cc1	.	.	.	.	/	/
CSc1nnc(NC(=O)c2nc(S(=O)(=O)Cc3ccccc3)ncc2Cl)s1	.	.	.	56	/	61
Cc1ccccc1S(=O)(=O)NC1OC(=O)C(Cl)=C1Cl (centres undefined)	.	.	.	47	.	40
O=C(CCCOc1ccc(Cl)cc1Cl)N/N=C/c1ccccc1	.	.	.	.	.	/
CCOC(=O)C(=Cc1ccc(-n2ccnc2)cc1)C(=O)OCC	.	.	.	188	.	142
O=C1C=C(N2CCCCC2)c2ccccc2C1=O	.	.	.	76	/	.
CCOc1cc(C2c3c(-c4ccccc4)n[nH]c3C(=O)N2c2ccc(C(=O)O)cc2)ccc1O (centres undefined)	.	.	.	45	.	.
COc1ccc(N2C(=O)C3CCCN3C2=S)cc1 (centres undefined)	.	.	.	.	/	/
CCCS(=O)(=O)c1c(S(=O)(=O)CCC)c2c(N)cccn2c1C(=O)c1ccc(OC)cc1	.	.	.	55	.	.
CCOc1cc(/C=C2\SC(=O)N(c3ccc(O)cc3)C2=O)ccc1O	.	.	.	.	.	/
CCCc1cc(=O)oc2cc(C)cc(OCC(=O)N3CCC(C(N)=O)CC3)c12	.	.	.	.	/	/
CCCNC(C)(C)COC(=O)c1ccccc1	.	.	.	.	/	/
O=C(NCCc1ccc(F)cc1)c1coc(=O)c(Br)c1	.	.	.	125	/	88
Cc1cc(C(=O)c2ccc(C(C)(C)C)cc2)c(NC(=O)CCl)s1	.	.	.	50	.	94
CCOC(=O)c1ccccc1NC(=O)COC(=O)CCNS(=O)(=O)c1ccccc1	.	.	.	.	/	/
O=S(=O)(Nc1nc2ccc(Cl)cc2s1)c1cccs1	.	.	.	.	/	/
COc1ccc(CCNC(=O)CSc2nnc3ccc(-c4ccccn4)nn23)cc1OC	.	.	.	.	/	/
O=C(Nc1ccccc1N1CCOCC1)c1cccc(F)c1	.	.	.	.	.	/
COc1ccc(NC(=O)COC(=O)CNC(=O)COc2ccccc2)cc1OC	.	.	.	.	/	/
C/C(CCc1oc2c(Br)cc(Br)cc2c1-c1ccc(C)o1)=N\O	.	.	.	89	.	.
CC(C)c1nnc(NC(=O)c2nc(S(=O)(=O)Cc3ccccc3)ncc2Cl)s1	.	.	.	62	/	.
COc1ccc(C(=O)Nc2nc(CC(=O)NCCc3ccccc3OC)cs2)cc1	.	.	.	.	/	/
O=[N+]([O-])c1ccc(Sc2cccc3cccnc23)c([N+](=O)[O-])c1	.	.	.	256	.	158
CCOC(=O)C(=Cc1ccc(F)cc1)C(=O)OCC	.	.	.	122	.	140
CC(C(=O)NCCCc1ccccc1)n1cccc1C(=O)c1ccccc1 (centres undefined)	.	.	.	.	/	/
SMILES	XBP1 UPR activ	Jurkat NFkB inh	697 NFkB inh	CHOP UPR activ	CHOP inh	UPR CHOP confirm
COC(=O)C1=C(C)N(c2ccc(C)c(C)c2)/C(=C/c2cccs2)C1=O	.	.	.	90	.	50
Cc1cccc(C(=O)Nc2sc(-c3ccccc3)cc2C(=O)O)c1	.	.	.	.	.	/
C/C(CCc1oc2ccccc2c1-c1ccc(C)o1)=N/O	.	.	.	.	.	/
COC(=O)C(Cc1ccccc1)NC(=O)CNC(=O)c1ccc(Br)cc1 (centres undefined)	.	.	.	.	/	/
CCCn1c(CN2CCN(C(=O)OCC)CC2)nc2cc(NC(=O)C(C)C)ccc21	.	.	.	50	/	.
O=C(O)c1ccc(-c2nc(-c3ccccc3)c(-c3cccs3)[nH]2)cc1	.	.	.	.	.	/
CCOc1ccccc1-c1nnc(SCC(=O)NC2CC2)n1CC	.	.	.	.	/	/
CC(NC(=O)C12CC3CC(CC(C3)C1)C2)C(=O)NN=Cc1ccc([N+](=O)[O-])o1 (centres undefined)	.	.	.	197	/	.
O=C(NC1=NCCS1)c1ccc(F)c(S(=O)(=O)N2CCOCC2)c1	.	.	.	.	/	/
COc1cccc(-c2nc(CS(=O)CC(=O)NCc3ccccc3)c(C)o2)c1 (centres undefined)	.	.	.	69	.	.
O=c1oc(-c2ccc(O)c(O)c2)cc2cccc(O)c12	.	.	.	54	/	.
N#Cc1c(NC(=O)CSc2nc(N)cc(=O)[nH]2)sc2c1CCCCCC2	.	.	.	.	/	/
CCOc1cccc2cc(-c3csc(NC(=O)CCC(=O)N4CCC(C)CC4)n3)c(=O)oc12	37	.	.	95	86	.
COc1ccc2nc(C)cc(Nc3ccc(N4CCOCC4)cc3)c2c1	.	.	.	.	.	/
N#CC(C#N)=C1C=CC=CN1/C(=C\c1ccccc1)C(=O)c1cccs1	.	.	.	122	.	119
CCOC(=O)CS(=O)(=O)c1nc(-c2ccc(F)cc2)cc(C(F)(F)F)n1	.	.	.	.	/	/
CCSc1ccccc1C(=O)N1CCC2(CC1)CC(=O)c1ccccc1O2	.	.	.	.	/	/
CN(C)C(=S)N=Nc1[nH]c2ccccc2c1O	.	.	.	466	.	341
COc1ccccc1Cn1c(=S)[nH]c2cc(C(=O)N3CCN(c4ccccc4OC)CC3)ccc2c1=O	.	.	.	84	/	.
Cc1ccc(C(=O)NC(C#N)=C(Cl)Cl)cc1	.	.	.	136	80	45
COc1ccc(/C=C/c2ccc3cccc(O)c3n2)c(OC)c1OC	.	.	.	135	/	.
CC(=O)N(C)Cc1ccc(C(=O)CCl)cc1	.	.	.	94	105	.
CCOc1ccc2nc(Cl)c(C3CC(c4ccccc4)=NN3C(=O)c3ccco3)cc2c1 (centres undefined)	122	.	.	124	96	.
CC(NC(=O)c1ccc([N+](=O)[O-])o1)C12CC3CC(CC(C3)C1)C2 (centres undefined)	.	.	.	85	/	.
O=C(NCc1cccnc1)/C(=C/c1ccc(-c2cccc(Cl)c2)o1)S(=O)(=O)c1ccccc1	.	.	.	83	94	114
Cc1ccc(-c2nc(SCC(=O)Nc3cc(C)on3)c3c(=O)n(C)c(=O)n(C)c3n2)cc1	.	.	.	58	/	104
CCN(c1ccccc1)S(=O)(=O)c1ccc(OC)c(NC(=O)C2CC(=O)N(Cc3ccccc3)C2)c1 (centres undefined)	.	.	.	.	.	/
COc1ccc(/C=C/C(=O)c2ccc([N+](=O)[O-])o2)cc1OC	.	.	.	82	/	.
O=C(NC(=S)N1CCCC(C(F)(F)F)C1)c1ccc(F)cc1 (centres undefined)	.	.	.	.	/	/

Screening data (PubChem BioAssay)
